Results of several laboratories.
Compare with care: the assays were run in different laboratories.
Target: Peroxisome proliferator-activated receptor alpha (PPARA, Homo sapiens, UniProt Q07869)
Sequence (Q07869 1-468, as in one of the studies): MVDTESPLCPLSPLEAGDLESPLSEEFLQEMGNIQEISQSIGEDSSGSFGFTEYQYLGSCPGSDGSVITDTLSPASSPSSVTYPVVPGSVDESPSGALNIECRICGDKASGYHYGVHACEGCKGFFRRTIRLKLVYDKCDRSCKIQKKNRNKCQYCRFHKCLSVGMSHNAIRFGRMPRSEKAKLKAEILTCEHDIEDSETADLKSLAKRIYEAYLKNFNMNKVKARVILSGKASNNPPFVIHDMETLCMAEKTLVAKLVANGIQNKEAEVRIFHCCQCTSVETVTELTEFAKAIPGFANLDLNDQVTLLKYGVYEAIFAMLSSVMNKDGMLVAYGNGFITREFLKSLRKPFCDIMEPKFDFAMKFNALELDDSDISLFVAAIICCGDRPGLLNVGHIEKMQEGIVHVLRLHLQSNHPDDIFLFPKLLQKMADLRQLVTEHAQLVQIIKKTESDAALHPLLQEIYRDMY

| Structure (SMILES) | read-out | mode | method | endpoint | result |
| --- | --- | --- | --- | --- | --- |
| C=CCc1ccc(O)c(-c2cc(CC=C)ccc2O)c1 | ligand displacement | – | TR-FRET | Ki | 3.38 µM |
| CCCCCC#CCC#CCC#CCC#CCCCC(=O)O | reporter gene | agonist | luciferase | EC50 | 0.99 µM |
| C=CCc1ccc(O)c(-c2ccc(O)c(CC=C)c2)c1 | ligand displacement | – | TR-FRET | Ki | 4.6 µM |
| O=C(Nc1ccc(Oc2ncccn2)cc1C(=O)O)c1ccc(Cl)cc1Cl | ligand displacement | – | TR-FRET | IC50 | 11.9 µM |
| CC1(C)C=Cc2c(cc3oc(-c4ccccc4)c(O)c(=O)c3c2O)O1 | ligand displacement | – | TR-FRET | Ki | 3.3 µM |
| Cc1ccc(C)c(OCCCC(C)(C)C(=O)O)c1 | reporter gene | agonist | luciferase | EC50 | 201 µM |
| O=C(Nc1ccc(CCF)cc1)c1cc([N+](=O)[O-])ccc1Cl | enzyme activity in cells | inhibitor | – | IC50 | > 2 µM |
| Cc1c(C)n(Cc2ccc(-c3ccccc3C(=O)O)cc2)c2ccc(C(=O)N[C@@H](C)c3ccc(C(C)(C)C)cc3)cc12 | ligand displacement | – | TR-FRET | Ki | 0.594 µM |
| O=C(Nc1ccc(OCCF)cc1)c1cc([N+](=O)[O-])ccc1Cl | enzyme activity in cells | inhibitor | – | IC50 | > 2 µM |
| CC(C)(Oc1ccc(C(=O)c2ccc(Cl)cc2)cc1)C(=O)O | reporter gene | agonist | luciferase | EC50 | 47.1 µM |
